Measurements published in ChEMBL document CHEMBL1156665, “Potent inhibition of human phosphodiesterase-5 by icariin derivatives” (J Nat Prod, 2008).
Calls of active or inactive are those of the source. The rule behind the calls is not given here.

Tests used:
[1] = target: T1, cGMP-specific 3',5'-cyclic phosphodiesterase (Homo sapiens, UniProt O76074); experiment: Inhibition of human recombinant PDE5A1 expressed in COS7 cells at 10 uM; assay type: cell-based; conditions: COS-7
Summary of the method: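 Full-length human PDE5A1 cDNA expressed in COS-7 cells as the enzyme source. Activity measured by the Kincaid and Manganiello method with minor modifications. Individual compounds screened at a single 10 µM concentration; plant extracts at 50 µg/mL. Results are mean ± SD of at least two experiments in triplicate.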

[2] = target: T1, cGMP-specific 3',5'-cyclic phosphodiesterase; experiment: Inhibition of human recombinant PDE5A1 expressed in COS7 cells; assay type: cell-based, COS-7
[3] = target: T2, Cone cGMP-specific 3',5'-cyclic phosphodiesterase subunit alpha' (Homo sapiens, UniProt P51160); experiment: Inhibition of human PDE6C at 10 uM; conditions: in the assay text read “at 10-fold PDE5A1 IC50” for “at 10 uM”
Summary of the method: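 Human PDE6C run under the same conditions as the PDE5A1 assay (Kincaid–Manganiello method, modified), at 0.5 U enzyme per sample. Compounds tested at a single concentration 10-fold above their PDE5A1 IC50. Mean ± SD of at least two experiments in triplicate.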

Homo sapiens [4] = species: Homo sapiens; experiment: Selectivity ratio of IC50 for human PDE6C to IC50 for human PDE5A1
Summary of the method: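 PDE6C IC50 divided by PDE5A1 IC50. PDE6C assayed as for PDE5A1 (modified Kincaid–Manganiello method, 0.5 U enzyme/sample). PDE5A1 was full-length human recombinant enzyme expressed in COS-7 cells. IC50s from sigmoidal curve fits. Mean ± SD of at least two experiments in triplicate.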

[5] = target: T2, Cone cGMP-specific 3',5'-cyclic phosphodiesterase subunit alpha'; experiment: Inhibition of human PDE6C
Homo sapiens [6] = species: Homo sapiens; experiment: Selectivity ratio of IC50 for human cAMP-PDE to IC50 for human PDE5A1
Summary of the method: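 cAMP-PDE IC50 divided by PDE5A1 IC50. cAMP-PDE from human platelet lysate (64 µg protein/mL) with 0.5 µM cAMP/[3H]-cAMP, 5 min at 30 °C, at 1–250 µM. PDE5A1 was recombinant human full-length enzyme expressed in COS-7 cells. IC50s from sigmoidal fits.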

[7] = Cytotoxicity against human fibroblasts at 100 uM after 24 hrs by MTT assay; assay type: cell-based; conditions: fibroblast
Summary of the method: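 Human skin fibroblasts exposed 24 h to 0.25–100 µM in DMEM-F12 with 10% heat-inactivated FBS, 1% penicillin, 1% L-glutamine. Medium then replaced with MTT 0.5 mg/mL in PBS, 3 h at 37 °C. Formazan extracted with 2-propanol/DMSO (9:1), 15 min at 37 °C, absorbance read at 560 nm.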

[8] = Inhibition of human platelet cAMP-specific phosphodiesterase
Summary of the method: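 Platelets from healthy volunteers' blood, pelleted by centrifugation at 4 °C, resuspended in 10 mM Tris/HCl pH 7.4 and lysed by three freeze–thaw cycles. Lysate (64 µg protein/mL) incubated 5 min at 30 °C with 0.5 µM cAMP plus [3H]-cAMP in 30 mM Tris-HCl pH 7.4, 4 mM MgCl2. Product converted with nucleotidase and separated on DEAE-Sephadex. [3H]-adenosine counted by scintillation. Tested at 1–250 µM, IC50 from sigmoidal fit. Mean ± SD of three experiments in triplicate.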

T2 sequence (P51160 whole entry): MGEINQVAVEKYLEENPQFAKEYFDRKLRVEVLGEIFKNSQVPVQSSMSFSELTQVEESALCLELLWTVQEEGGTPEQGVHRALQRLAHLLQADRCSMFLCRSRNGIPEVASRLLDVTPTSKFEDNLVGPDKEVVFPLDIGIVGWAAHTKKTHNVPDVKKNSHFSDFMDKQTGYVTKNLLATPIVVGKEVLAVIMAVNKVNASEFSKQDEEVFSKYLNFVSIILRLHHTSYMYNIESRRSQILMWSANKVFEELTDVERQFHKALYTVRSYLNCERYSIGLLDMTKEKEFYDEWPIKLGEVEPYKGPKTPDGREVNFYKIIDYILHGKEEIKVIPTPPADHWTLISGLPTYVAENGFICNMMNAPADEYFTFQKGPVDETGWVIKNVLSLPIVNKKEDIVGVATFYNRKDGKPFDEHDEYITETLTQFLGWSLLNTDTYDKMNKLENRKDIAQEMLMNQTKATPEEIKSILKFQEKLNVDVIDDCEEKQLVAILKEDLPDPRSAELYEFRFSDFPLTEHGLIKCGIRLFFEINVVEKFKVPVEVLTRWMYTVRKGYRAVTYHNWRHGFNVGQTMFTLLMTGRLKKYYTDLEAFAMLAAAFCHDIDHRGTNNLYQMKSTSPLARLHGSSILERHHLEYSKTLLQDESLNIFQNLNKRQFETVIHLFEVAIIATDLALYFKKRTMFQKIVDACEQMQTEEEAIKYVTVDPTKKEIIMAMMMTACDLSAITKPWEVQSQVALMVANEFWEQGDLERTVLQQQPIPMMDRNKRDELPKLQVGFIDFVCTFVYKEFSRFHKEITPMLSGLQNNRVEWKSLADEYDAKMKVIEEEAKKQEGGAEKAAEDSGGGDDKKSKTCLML

O=c1cc(-c2ccc(O)cc2)oc2cc(O)cc(O)c12
inhibition [1]: 12%

COc1ccc(-c2oc3c(CC=C(C)C)c(O[C@@H]4O[C@H](CO)[C@@H](O)[C@H](O)[C@H]4O)cc(O)c3c(=O)c2O[C@@H]2O[C@@H](C)[C@H](O)[C@@H](O)[C@H]2O)cc1 [ICARIIN]
IC50 [2]: 5.9 µM
inhibition [3]: 45%

COc1ccc(-c2oc3c(CC=C(C)C)c(OCCO)cc(O)c3c(=O)c2OCCO)cc1
IC50 [2]: 0.074 µM
Ratio IC50 (Homo sapiens [4]): 418
IC50 [5]: 30.9 µM
Ratio IC50 (Homo sapiens [6]): 1300
Activity [7]: Non-toxic
Activity [3]: inactive
IC50 [8]: 96.3 µM

COc1ccc(-c2oc3c(CC=C(C)C)c(O)cc(O)c3c(=O)c2O[C@@H]2O[C@H](C)[C@@H](O)[C@H](O)[C@@H]2O)cc1
Activity [3]: inactive

CCCc1nn(C)c2c(=O)[nH]c(-c3cc(S(=O)(=O)N4CCN(C)CC4)ccc3OCC)nc12
IC50 [8]: 27.5 µM

CC(C)=CCc1c(O)cc(O)c2c(=O)cc(-c3ccc(O)cc3)oc12
IC50 [2]: 1.29 µM

CC(C)=CCc1c(O)cc(O)c2c1OC(c1ccc(O)cc1)CC2=O (centres undefined) [SOPHORAFLAVANONE B]
IC50 [2]: 16.2 µM

O=C1C[C@@H](c2ccc(O)cc2)Oc2cc(O)cc(O)c21
inhibition [1]: 6%

O=c1c(O)c(-c2ccc(O)c(O)c2)oc2cc(O)cc(O)c12
inhibition [1]: 23%

COc1ccc(-c2oc3c(CC=C(C)C)c(OCCO)cc(O)c3c(=O)c2O[C@@H]2O[C@H](C)[C@@H](O)[C@H](O)[C@@H]2O)cc1
IC50 [2]: 0.36 µM
inhibition [3]: 86%

COc1ccc(-c2oc3c(CC=C(C)C)c(O)cc(O)c3c(=O)c2O[C@@H]2O[C@@H](C)[C@H](O)[C@@H](O)[C@H]2O)cc1 [ICARISIDE II]
IC50 [2]: 0.16 µM

CC(C)=CCc1c(O)cc(O)c2c(=O)c(O)c(-c3ccc(O)c(O)c3)oc12
IC50 [2]: 0.7 µM

COc1ccc(-c2oc3c4c(cc(O)c3c(=O)c2O)OC(C)(C)CC4)cc1
IC50 [2]: 45.5 µM
Activity [3]: inactive

COc1ccc(-c2oc3c(CC=C(C)C)c(O)cc(O)c3c(=O)c2O)cc1 [ICARITIN]
IC50 [2]: 2.2 µM
Activity [3]: inactive
